Test results published in ChEMBL document CHEMBL1240355 (2010).
≈ marks a conversion by molar mass, not a printed value. Calls of active or inactive are those of the source. No cut-off for these calls is given here.

Tests used:
Salmonella enteritidis [1] = assay: Antibacterial activity against ciprofloxacin-resistant Salmonella enteritidis 104 harboring gyrA D87Y/S83F mutant, soxR R20H mutant and soxS E52K mutant gene assessed as reduction in swim motility after overnight incubation; type: functional, Salmonella enterica subsp. enterica serovar Enteritidis
Procedure, shortened: (§1)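 Swim assay: 1 µl of overnight culture spotted centrally on LB with 0.1% gellan gum, dried 1 h at room temperature, incubated overnight at 30°C. Visible spread measured with a ruler (mm). Reduction expressed relative to the parent strain.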

Salmonella enteritidis [2] = assay: Antibacterial activity against ciprofloxacin-susceptibility revert strain of Salmonella enteritidis 104 harboring gyrA D87Y/S83F mutant, parC D79N mutant, soxR E16G/R20H mutant and soxS E52K mutant gene assessed as reduction in swim motility after overnight incubation; type: functional, Salmonella enterica subsp. enterica serovar Enteritidis; procedure, shortened: as §1
Salmonella enteritidis [3] = assay: Antibacterial activity against ciprofloxacin-resistant Salmonella enteritidis 5408 harboring gyrA D87Y mutant, gyrB E466D mutant, parE V461G mutant and ramR G25A mutant gene assessed as reduction in swim motility after overnight incubation; type: functional, Salmonella enterica subsp. enterica serovar Enteritidis; procedure, shortened: as §1
Salmonella enteritidis [4] = assay: Antibacterial activity against ciprofloxacin-resistant Salmonella enteritidis 104 harboring gyrA D87Y/S83F mutant, soxR R20H mutant and soxS E52K mutant gene assessed as reduction in swarm motility after overnight incubation; type: functional, Salmonella enterica subsp. enterica serovar Enteritidis
Procedure, shortened: (§2)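 Swarm assay: overnight LB culture pelleted, washed once, concentrated 50-fold. 2 µl spotted on LB with 0.2% gellan gum, incubated overnight at 30°C. Colony spread measured in mm. Reduction expressed relative to the parent strain.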

Salmonella enteritidis [5] = assay: Antibacterial activity against ciprofloxacin-resistant Salmonella enteritidis 5408 harboring gyrA D87Y mutant, gyrB E466D mutant, parE V461G mutant and ramR G25A mutant gene assessed as reduction in swarm motility after overnight incubation; type: functional, Salmonella enterica subsp. enterica serovar Enteritidis; procedure, shortened: as §2
Salmonella enteritidis [6] = assay: Antibacterial activity against ciprofloxacin-susceptibility revert strain of Salmonella enteritidis 104 harboring gyrA D87Y/S83F mutant, parC D79N mutant, soxR E16G/R20H mutant and soxS E52K mutant gene assessed as reduction in swarm motility after overnight incubation; type: functional, Salmonella enterica subsp. enterica serovar Enteritidis; procedure, shortened: as §2
Salmonella enteritidis [7] = assay: Antibacterial activity against Salmonella enteritidis by CLSI method; settings: Salmonella enterica
Salmonella enteritidis [8] = assay: Antibacterial activity against ciprofloxacin-resistant Salmonella enteritidis 104 harboring gyrA D87Y/S83F mutant, soxR R20H mutant and soxS E52K mutant gene after 24 hrs by spectrophotometry; type: functional, organism-based; settings: Salmonella enterica subsp. enterica serovar Enteritidis
Procedure, shortened: (§3)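 Growth in TSB: colony from TSA (37°C, 18 h) grown overnight in 10 ml TSB, 1 ml into 100 ml TSB, shaken aerobically at 37°C. Absorbance read hourly for 8 h, then at 24 h, by spectrophotometer.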

Salmonella enteritidis [9] = assay: Antibacterial activity against ciprofloxacin-resistant Salmonella enteritidis 5408 harboring gyrA D87Y mutant, gyrB E466D mutant, parE V461G mutant and ramR G25A mutant gene after 24 hrs by spectrophotometry; type: functional, organism-based; settings: Salmonella enterica subsp. enterica serovar Enteritidis; procedure, shortened: as §3
Salmonella enteritidis [10] = assay: Antibacterial activity against wild type Salmonella enteritidis 104 harboring gyrA D87Y mutant gene after 24 hrs by spectrophotometry; type: functional, organism-based; settings: Salmonella enterica subsp. enterica serovar Enteritidis; procedure, shortened: as §3
Salmonella enteritidis [11] = assay: Antibacterial activity against wild type Salmonella enteritidis 5408 harboring gyrA D87Y mutant gene after 24 hrs by spectrophotometry; type: functional, organism-based; settings: Salmonella enterica subsp. enterica serovar Enteritidis; procedure, shortened: as §3
Salmonella enteritidis [12] = assay: Antibacterial activity against ciprofloxacin-susceptibility revert strain of Salmonella enteritidis 104 harboring gyrA D87Y/S83F mutant, parC D79N mutant, soxR E16G/R20H mutant and soxS E52K mutant gene after 24 hrs by spectrophotometry; type: functional, organism-based; settings: Salmonella enterica subsp. enterica serovar Enteritidis; procedure, shortened: as §3
Salmonella enteritidis [13] = assay: Antibacterial activity against ciprofloxacin-susceptible Salmonella enteritidis 1A-revertC2 harboring gyrA D87Y/S83F mutant, parC D79N mutant, soxR R133C/R20H mutant, soxS E52K mutant and marA I111N/H115Q mutant gene after 70 passages after 24 hrs by spectrophotometry; type: functional, organism-based; settings: Salmonella enterica subsp. enterica serovar Enteritidis; procedure, shortened: as §3
Salmonella enteritidis [14] = assay: Antibacterial activity against ciprofloxacin-resistant Salmonella enteritidis 104 harboring gyrA D87Y/S83F mutant, soxR R20H mutant and soxS E52K mutant gene assessed as length of bacterial rods by microscopy; type: functional, Salmonella enterica subsp. enterica serovar Enteritidis
Salmonella enteritidis [15] = assay: Antibacterial activity against wild type Salmonella enteritidis 104 harboring gyrA D87Y mutant gene assessed as length of bacterial rods by microscopy; type: functional, Salmonella enterica subsp. enterica serovar Enteritidis
Salmonella enteritidis [16] = assay: Antibacterial activity against ciprofloxacin-resistant Salmonella enteritidis 104 harboring gyrA D87Y/S83F mutant, soxR R20H mutant and soxS E52K mutant gene assessed as width of bacterial rods by microscopy; type: functional, Salmonella enterica subsp. enterica serovar Enteritidis
Salmonella enteritidis [17] = assay: Antibacterial activity against wild type Salmonella enteritidis 104 harboring gyrA D87Y mutant gene assessed as width of bacterial rods by microscopy; type: functional, Salmonella enterica subsp. enterica serovar Enteritidis
Salmonella enteritidis [18] = assay: Antibacterial activity against ciprofloxacin-resistant Salmonella enteritidis 5408 harboring gyrA D87Y mutant, gyrB E466D mutant, parE V461G mutant and ramR G25A mutant gene assessed as length of bacterial rods by microscopy; type: functional, Salmonella enterica subsp. enterica serovar Enteritidis
Salmonella enteritidis [19] = assay: Antibacterial activity against wild type Salmonella enteritidis 5408 harboring gyrA D87Y mutant gene assessed as length of bacterial rods by microscopy; type: functional, Salmonella enterica subsp. enterica serovar Enteritidis
Salmonella enteritidis [20] = assay: Antibacterial activity against ciprofloxacin-resistant Salmonella enteritidis 5408 harboring gyrA D87Y mutant, gyrB E466D mutant, parE V461G mutant and ramR G25A mutant gene assessed as width of bacterial rods by microscopy; type: functional, Salmonella enterica subsp. enterica serovar Enteritidis
Salmonella enteritidis [21] = assay: Antibacterial activity against wild type Salmonella enteritidis 5408 harboring gyrA D87Y mutant gene assessed as width of bacterial rods by microscopy; type: functional, Salmonella enterica subsp. enterica serovar Enteritidis
Salmonella enteritidis [22] = assay: Antibacterial activity against wild type Salmonella enteritidis 104 harboring gyrA D87Y mutant gene by CLSI method; type: functional, Salmonella enterica subsp. enterica serovar Enteritidis; settings: Salmonella enterica
Salmonella enteritidis [23] = assay: Antibacterial activity against ciprofloxacin-susceptibility revert strain of Salmonella enteritidis 104 harboring gyrA D87Y/S83F mutant, parC D79N mutant, soxR E16G/R20H mutant and soxS E52K mutant gene after 20 passages by CLSI method; type: functional, Salmonella enterica subsp. enterica serovar Enteritidis; settings: Salmonella enterica
Salmonella enteritidis [24] = assay: Antibacterial activity against ciprofloxacin-susceptible Salmonella enteritidis 1A-revertC2 harboring gyrA D87Y/S83F mutant, parC D79N mutant, soxR R133C/R20H mutant, soxS E52K mutant and marA I111N/H115Q mutant gene after 70 passages by CLSI method; type: functional, Salmonella enterica subsp. enterica serovar Enteritidis; settings: Salmonella enterica
Salmonella enteritidis [25] = assay: Antibacterial activity against wild type Salmonella enteritidis 5408 harboring gyrA D87Y mutant gene by CLSI method; type: functional, Salmonella enterica subsp. enterica serovar Enteritidis; settings: Salmonella enterica
Salmonella enteritidis [26] = assay: Antibacterial activity against ciprofloxacin-resistant Salmonella enteritidis 5408 harboring gyrA D87Y mutant, gyrB E466D mutant, parE V461G mutant and ramR G25A mutant gene after 200 passages by CLSI method; type: functional, Salmonella enterica subsp. enterica serovar Enteritidis; settings: Salmonella enterica
Salmonella enteritidis [27] = assay: Antibacterial activity against ciprofloxacin-resistant Salmonella enteritidis 104 harboring gyrA D87Y/S83F mutant, soxR R20H mutant and soxS E52K mutant gene by CLSI method; settings: Salmonella enterica
Salmonella enteritidis [28] = assay: Antibacterial activity against Salmonella enteritidis NCTC 13349 by CLSI method; type: functional, Salmonella enterica subsp. enterica serovar Enteritidis; settings: Salmonella enterica

O=C(O)c1cn(C2CC2)c2cc(N3CCNCC3)c(F)cc2c1=O [CIPROFLOXACIN]
inhibition (INH) (Salmonella enteritidis [1]): 66%
inhibition (INH) (Salmonella enteritidis [2]): 90%
inhibition (INH) (Salmonella enteritidis [3]): 93%
inhibition (INH) (Salmonella enteritidis [4]): 36%
inhibition (INH) (Salmonella enteritidis [5]): 46%
inhibition (INH) (Salmonella enteritidis [6]): 36%
MIC (Salmonella enteritidis [7]): 0.12 µg/mL (≈ 0.362 µM)
Activity (Salmonella enteritidis [8]): inactive
Activity (Salmonella enteritidis [9]): inactive
Activity (Salmonella enteritidis [10]): Active
Activity (Salmonella enteritidis [11]): Active
Activity (Salmonella enteritidis [12]): Active
Activity (Salmonella enteritidis [13]): Active
Activity (Salmonella enteritidis [14]): 1.16 um
Activity (Salmonella enteritidis [15]): 1.02 um
Activity (Salmonella enteritidis [16]): 0.45 um
Activity (Salmonella enteritidis [17]): 0.43 um
Activity (Salmonella enteritidis [18]): 1 um
Activity (Salmonella enteritidis [19]): 1.1 um
Activity (Salmonella enteritidis [20]): 0.51 um
Activity (Salmonella enteritidis [21]): 0.46 um

O=C(N[C@H](CO)[C@H](O)c1ccc([N+](=O)[O-])cc1)C(Cl)Cl [CHLORAMPHENICOL]
MIC (Salmonella enteritidis [22]): 2 µg/mL (≈ 6.19 µM)
MIC (Salmonella enteritidis [23]): 8 µg/mL (≈ 24.8 µM)
MIC (Salmonella enteritidis [24]): 2 µg/mL (≈ 6.19 µM)
MIC (Salmonella enteritidis [25]): 4 µg/mL (≈ 12.4 µM)
MIC (Salmonella enteritidis [26]): 16 µg/mL (≈ 49.5 µM)
MIC (Salmonella enteritidis [27]): 128 µg/mL (≈ 396 µM)

CC1(C)S[C@@H]2[C@H](NC(=O)[C@H](N)c3ccccc3)C(=O)N2[C@H]1C(=O)O [AMPICILLIN]
MIC (Salmonella enteritidis [22]): 1 µg/mL (≈ 2.86 µM)
MIC (Salmonella enteritidis [23]): 4 µg/mL (≈ 11.4 µM)
MIC (Salmonella enteritidis [24]): 0.5 µg/mL (≈ 1.43 µM)
MIC (Salmonella enteritidis [25]): 1 µg/mL (≈ 2.86 µM)
MIC (Salmonella enteritidis [26]): 4 µg/mL (≈ 11.4 µM)
MIC (Salmonella enteritidis [27]): 16 µg/mL (≈ 45.8 µM)

CN(C)[C@@H]1C(O)=C(C(N)=O)C(=O)[C@@]2(O)C(O)=C3C(=O)c4c(O)cccc4[C@@](C)(O)[C@H]3C[C@@H]12 [TETRACYCLINE]
MIC (Salmonella enteritidis [22]): 1 µg/mL (≈ 2.25 µM)
MIC (Salmonella enteritidis [23]): 2 µg/mL (≈ 4.5 µM)
MIC (Salmonella enteritidis [24]): 0.5 µg/mL (≈ 1.13 µM)
MIC (Salmonella enteritidis [25]): 1 µg/mL (≈ 2.25 µM)
MIC (Salmonella enteritidis [26]): 2 µg/mL (≈ 4.5 µM)
MIC (Salmonella enteritidis [27]): 16 µg/mL (≈ 36 µM)

CCn1cc(C(=O)O)c(=O)c2ccc(C)nc21 [NALIDIXIC ACID]
MIC (Salmonella enteritidis [22]): > 256 µg/mL
MIC (Salmonella enteritidis [23]): > 256 µg/mL
MIC (Salmonella enteritidis [24]): > 256 µg/mL
MIC (Salmonella enteritidis [25]): > 256 µg/mL
MIC (Salmonella enteritidis [26]): > 256 µg/mL
MIC (Salmonella enteritidis [28]): 8 µg/mL (≈ 34.4 µM)
MIC (Salmonella enteritidis [27]): > 256 µg/mL
